Calls of active or inactive are those of the source. The rule behind the calls is not given here.
Assays:
HCT-116 [1] = experiment: Increase in EGR1 protein expression in human HCT116 cells after 3 days by Western blotting; type: functional, cell-based
How it was run: (§1)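 Treated cells (3 days unless stated; HCT-116 also 24 h) washed in ice-cold PBS, lysed in RIPA with protease inhibitors; equal protein (5–20 μg, BCA) run on 4–15% Tris-HCl gel, transferred to nitrocellulose, blocked in 5% milk/TBST, primary antibody 2 h RT or overnight 4 °C, HRP secondary 1 h; chemiluminescence, densitometry. β-actin antibody also used. Two independent experiments.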

MDA-MB-231 [2] = experiment: Increase in EGR1 mRNA expression in human MDA-MB-231 cells at 60 uM after 3 days by qRT-PCR relative to control; type: functional
HCT-116 [3] = experiment: Decrease in EGR1 protein expression in human HCT116 cells after 24 hrs by Western blotting; type: functional, cell-based; how it was run: as §1
MDA-MB-231 [4] = experiment: Growth inhibition of human MDA-MB-231 cells after 3 days; type: functional, cell-based
How it was run: (§2)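 Cells seeded in 6-well plates (MDA-MB-231 2.0–2.7×10^5, HCT-116 1.0×10^5 cells/well) with analog in ethanol (vehicle <0.5% v/v), grown 3 days at 37 °C, 5% CO2; cell numbers by Coulter particle counter, two 100 μl counts per sample.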

HCT-116 [5] = experiment: Decrease in TP53 protein expression in human HCT116 cells assessed as protein levels at 20 uM after 3 days by Western blotting; type: functional; parameters: scale not given: the % may be the effect or the level left; how it was run: as §1
MDA-MB-231 [6] = experiment: Increase in TGF-beta1 mRNA expression in human MDA-MB-231 cells at 45 uM after 3 days by qRT-PCR; type: functional, cell-based
HCT-116 [7] = experiment: Decrease in EGR1 mRNA expression in human HCT116 cells after 3 days by qRT-PCR; type: functional, cell-based
MDA-MB-231 [8] = experiment: Decrease in TP53 protein level in human MDA-MB-231 cells at 15 uM after 3 days by Western blotting; type: functional, cell-based; how it was run: as §1
HCT-116 [9] = experiment: Decrease in TP53 protein expression in human HCT116 cells assessed as protein levels at 25 uM after 3 days by Western blotting; type: functional; parameters: scale not given: the % may be the effect or the level left; how it was run: as §1
MDA-MB-231 [10] = experiment: Increase in EGR1 mRNA expression in human MDA-MB-231 cells at 45 uM after 3 days by qRT-PCR relative to control; type: functional
HCT-116 [11] = experiment: Growth inhibition of human HCT116 cells after 3 days; type: functional, cell-based; how it was run: as §2
HCT-116 [12] = experiment: Increase in HPSE protein level in human HCT116 cells at 20 uM after 3 days by Western blotting; type: functional; how it was run: as §1
HCT-116 [13] = experiment: Increase in EGR1 mRNA expression in human HCT116 cells after 24 hrs by qRT-PCR; type: functional, cell-based
MDA-MB-231 [14] = experiment: Increase in ID1 mRNA expression in human MDA-MB-231 cells at 45 uM after 3 days by qRT-PCR; type: functional, cell-based
MDA-MB-231 [15] = experiment: Decrease in EGR1 protein expression in human MDA-MB-231 cells at >45 uM after 3 days by Western blotting relative to control; type: functional; how it was run: as §1
MDA-MB-231 [16] = experiment: Increase in NQO1 mRNA expression in human MDA-MB-231 cells at 60 uM after 3 days by qRT-PCR; type: functional, cell-based
HCT-116 [17] = experiment: Suppression of TP53 protein expression in human HCT116 cells at 20 uM after 3 days by Western blotting; type: functional, cell-based; how it was run: as §1
MDA-MB-231 [18] = experiment: Increase in VEGFA mRNA expression in human MDA-MB-231 cells at 60 uM after 3 days by qRT-PCR; type: functional, cell-based
MDA-MB-231 [19] = experiment: Increase in EGR1 mRNA expression in human MDA-MB-231 cells at 75 uM after 3 days by qRT-PCR relative to control; type: functional
HCT-116 [20] = experiment: Decrease in TP53 mRNA level in human HCT116 cells at >=15 uM after 3 days by qRT-PCR
MDA-MB-231 [21] = experiment: Increase in VEGFA mRNA expression in human MDA-MB-231 cells at 75 uM after 3 days by qRT-PCR; type: functional, cell-based
MDA-MB-231 [22] = experiment: Increase in VEGFA mRNA expression in human MDA-MB-231 cells at 45 uM after 3 days by qRT-PCR; type: functional, cell-based
MDA-MB-231 [23] = experiment: Increase in NQO1 mRNA expression in human MDA-MB-231 cells at 75 uM after 3 days by qRT-PCR; type: functional, cell-based
MDA-MB-231 [24] = experiment: Suppression of TP53 mRNA expression in human MDA-MB-231 cells at 60 uM after 3 days by qRT-PCR; type: functional, cell-based
MDA-MB-231 [25] = experiment: Increase in ID1 mRNA expression in human MDA-MB-231 cells at 60 uM after 3 days by qRT-PCR; type: functional, cell-based
MDA-MB-231 [26] = experiment: Increase in TGF-beta1 mRNA expression in human MDA-MB-231 cells at 60 uM after 3 days by qRT-PCR; type: functional, cell-based
MDA-MB-231 [27] = experiment: Increase in TGF-beta1 mRNA expression in human MDA-MB-231 cells at 75 uM after 3 days by qRT-PCR; type: functional, cell-based
HCT-116 [28] = experiment: Suppression of TP53 protein expression in human HCT116 cells at 25 uM after 3 days by Western blotting; type: functional, cell-based; how it was run: as §1
MDA-MB-231 [29] = experiment: Increase in ID1 mRNA expression in human MDA-MB-231 cells at 75 uM after 3 days by qRT-PCR; type: functional, cell-based
HCT-116 [30] = experiment: Increase in HPSE protein level in human HCT116 cells at 25 uM after 3 days by Western blotting; type: functional; how it was run: as §1
MDA-MB-231 [31] = experiment: Increase in NQO1 mRNA expression in human MDA-MB-231 cells at 45 uM after 3 days by qRT-PCR; type: functional, cell-based
MDA-MB-231 [32] = experiment: Suppression of TP53 mRNA expression in human MDA-MB-231 cells at 75 uM after 3 days by qRT-PCR; type: functional, cell-based
MDA-MB-231 [33] = experiment: Suppression of MUC1 mRNA expression in human MDA-MB-231 cells by qRT-PCR; type: functional, cell-based
MDA-MB-231 [34] = experiment: Increase in sialic acid production in human MDA-MB-231 cells by periodate-resorcinal assay; type: functional, cell-based
MDA-MB-231 [35] = experiment: Growth inhibition of human MDA-MB-231 cells; type: functional, cell-based
MDA-MB-231 [36] = experiment: Increase in ID1 mRNA expression in human MDA-MB-231 cells after 3 days by qRT-PCR; type: functional, cell-based
MDA-MB-231 [37] = experiment: Increase in TGF-beta1 mRNA expression in human MDA-MB-231 cells after 3 days by qRT-PCR; type: functional, cell-based
MDA-MB-231 [38] = experiment: Increase in VEGFA mRNA expression in human MDA-MB-231 cells after 3 days by qRT-PCR; type: functional, cell-based
MDA-MB-231 [39] = experiment: Increase in NQO1 mRNA expression in human MDA-MB-231 cells after 3 days by qRT-PCR; type: functional, cell-based

`CCCC(=O)OC[C@H]1OC(O)[C@@H](NC(C)=O)[C@@H](OC(=O)CCC)[C@@H]1OC(=O)CCC` (some centres undefined) was tested, and the Activity (HCT-116 [1]) was “Active”, the “fold change (FC)” value (MDA-MB-231 [2]) was 25 and the Activity (HCT-116 [3]) was “Active”. For the same compound, the Activity (MDA-MB-231 [4]) was “Active”, the Activity (HCT-116 [5]) was “<=5%” and the Activity (MDA-MB-231 [6]) was “Active”. For the same compound, the Activity (HCT-116 [7]) was “Active”, the Activity (MDA-MB-231 [8]) was “Active” and the Activity (HCT-116 [9]) was “<=5%”. For the same compound, the “fold change (FC)” value (MDA-MB-231 [10]) was 2, the Activity (HCT-116 [11]) was “Active” and the “fold change (FC)” value (HCT-116 [12]) was “>=50”. The Activity (HCT-116 [13]) was “Active”, the Activity (MDA-MB-231 [14]) was “Active” and the “fold change (FC)” value (MDA-MB-231 [15]) was 2. For the same compound, the Activity (MDA-MB-231 [16]) was “Active”, the Activity (HCT-116 [17]) was “Active” and the Activity (MDA-MB-231 [18]) was “Active”. The “fold change (FC)” value (MDA-MB-231 [19]) was 25, the Activity (HCT-116 [20]) was “Active” and the Activity (MDA-MB-231 [21]) was “inactive”. The Activity (MDA-MB-231 [22]) was “Active”, the Activity (MDA-MB-231 [23]) was “inactive” and the Activity (MDA-MB-231 [24]) was “Active”. For the same compound, the Activity (MDA-MB-231 [25]) was “Active”, the Activity (MDA-MB-231 [26]) was “Active” and the Activity (MDA-MB-231 [27]) was “inactive”. For the same compound, the Activity (HCT-116 [28]) was “Active”, the Activity (MDA-MB-231 [29]) was “inactive” and the “fold change (FC)” value (HCT-116 [30]) was “>=50”. For the same compound, the Activity (MDA-MB-231 [31]) was “Active” and the Activity (MDA-MB-231 [32]) was “Active”.
`CC(=O)N[C@@H]1C(OC(C)=O)O[C@H](COC(C)=O)[C@@H](OC(C)=O)[C@@H]1OC(C)=O` (some centres undefined) was tested, and the Activity (MDA-MB-231 [33]) was “Active” and the Activity (MDA-MB-231 [34]) was “Active”.
For `CCCC(=O)OC1O[C@H](COC(C)=O)[C@@H](OC(C)=O)[C@H](OC(C)=O)[C@@H]1NC(C)=O` (some centres undefined), the Activity (MDA-MB-231 [35]) was “Active” and the Activity (MDA-MB-231 [34]) was “Active”.
With `CCCC(=O)OC1O[C@H](CO)[C@@H](OC(=O)CCC)[C@H](OC(=O)CCC)[C@@H]1NC(C)=O` (some centres undefined) the Activity (MDA-MB-231 [36]) was “inactive”, the Activity (MDA-MB-231 [37]) was “inactive” and the Activity (MDA-MB-231 [38]) was “inactive”. For the same compound, the Activity (MDA-MB-231 [39]) was “inactive”.
`CCCC(=O)OC[C@H]1OC(OC(C)=O)[C@@H](NC(C)=O)[C@@H](OC(C)=O)[C@@H]1OC(C)=O` (some centres undefined) was tested, and the Activity (MDA-MB-231 [33]) was “Active”, the Activity (MDA-MB-231 [35]) was “Active” and the Activity (MDA-MB-231 [34]) was “Active”.
`CCCC(=O)OC[C@H]1OC(OC(=O)CCC)[C@@H](NC(C)=O)[C@@H](OC(=O)CCC)[C@@H]1OC(=O)CCC` (some centres undefined) was tested, and the Activity (MDA-MB-231 [34]) was “Active”.

Source: ChEMBL document CHEMBL1153440, “Hexosamine template. A platform for modulating gene expression and for sugar-based drug discovery” (2009)
